High-throughput results from PubChem BioAssay.
UPR XBP1 act = activators of adaptive arm of unfolded protein response (XBP1) | CHO-XBP1 luciferase reporter, IRE1-XBP1 UPR activation, luminescence; percent of tunicamycin response, DMSO as zero | activation, % at 20 µM | 330,000 compounds, 0.33% hits | AID 463104;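 active = versus positive control, 20 µM dose yields 30% or more activation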
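Material: CHO-XBP1 cells stably carrying IRE1-XBP1-driven luciferase reporter / Amount: 1000 cells per well / Compound: 20 µM, 1% DMSO / Times: 6 h treatment, 37 °C / Detection: luciferase luminescence / Measure: % activation of reporter signal versus tunicamycin and DMSO controls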
NR3A LBD binder = NR3A (human) ligand-binding domain modulation; NR3A LBD differential scanning fluorimetry, Tm shift; 0% = protein alone, 100% = glycine-bound protein; Tm shift relative to glycine control, % at 25 µM; 340,000 compounds, 2.5% hits;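 active = melting temperature shift of at least 10% of the positive control shift, at one fixed dose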
MPTP inh = inhibitors of mitochondrial permeability transition pore | inhibition, % at 10 µM | 360,000 compounds, 1.4% hits | isolated mouse mitochondria, Ca2+ swelling absorbance, 30 min | AID 602449;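 active = inhibition of 50% or more, scaled per plate between neutral and stimulator controls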
CHOP inhibitor = inhibitors of CHOP induction in ER stress response; 220,000 compounds, 3.8% hits; inhibition, % at 10 µM; CHO-K1 CHOP-promoter luciferase, tunicamycin-induced, 15-18 h;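 active = compounds that reduced the stress-induced luciferase reporter signal by more than about 70% of percent inhibition, limit read from the data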
UPR CHOP act = apoptotic UPR (CHOP) activation; CHO-CHOP luciferase reporter, luminescence; percent of tunicamycin response over DMSO baseline; activation, % at 10 µM; 330,000 compounds, 0.34% hits; AID 449763;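 active = at 10 µM dose, activation of 40% or more, normalized to positive control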
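Assay system: CHO cells with stable CHOP pathway luciferase reporter; Buffer or medium: F12 plus 10% serum; Times: 16-18 h cell attachment, then 6 h compound exposure, 37 °C; Signal: luciferase luminescence; Read-out basis: percent activation relative to tunicamycin control; Control set: tunicamycin high control, DMSO low control.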
aDG glyco act = alpha-DG glycosylation activation | Pro5-aDG cells, alpha-DG glycosylation AlphaScreen (IIH6); 0% Pro5, 100% B10-LARGE cell signal | activation, % at 10 µM | 360,000 compounds, 0.22% hits | AID 624168;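 active = activation of at least 8% versus controls, or a plate z-score of at least 8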;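 note: Pro5 are CHO cells carrying HIG-tagged alpha-DG that lacks glycosylation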
CHOP confirm = confirmation of CHOP induction inhibitors. shares compounds with CHOP inhibitor. CHO-CHOP promoter luciferase reporter, tunicamycin-induced, luminescence. inhibition, % at 10 µM. 2,100 compounds, 45% hits. AID 504437;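 active = mean of three repeat readings of reporter signal inhibition above a set limit, cut at about 70% in these data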
CHOP UPR conf = apoptotic UPR (CHOP) activation, confirmed; shares compounds with UPR CHOP act; AID 463112; CHO-CHOP cells, CHOP-luciferase reporter luminescence; percent of tunicamycin response, DMSO as zero; activation, % at 10 µM; 1,000 compounds, 64% hits; in the data active = activation above about 33%
Rh123 counter = Rhodamine 123 counter-screen of mitochondrial pore hits | shares compounds with MPTP inh | isolated mitochondria, membrane potential, Rhodamine 123 fluorescence | inhibition, % at 10 µM | 5,000 compounds, 78% hits | AID 624504; in the data active = inhibition above about 22%
aDG conf = alpha-DG glycosylation activation, confirmation; shares compounds with aDG glyco act; 600 compounds, 17% hits; AID 651671; Pro5-aDG cells, IIH6 AlphaLISA; scaled to LARGE-overexpressing B10 cells as 100%; activation, % at 10 µM (by protocol);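 active = activation of at least 7% in one or more replicates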;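 note: cells exposed to compound for two days before detection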
Numbers stand for hits; – = inactive; · = no result given. In the library only some 5.6% were active in any assay of this set; here they are far more common.

SMILES	UPR XBP1 act	NR3A LBD binder	MPTP inh	CHOP inhibitor	UPR CHOP act	aDG glyco act	CHOP UPR conf	others
Cc1cc(=O)c(C(=O)Nc2cccc(C(=O)NC3CC3)c2)nn1-c1ccccc1	·	·	–	·	·	–	·
COc1cc2nc(=S)n3[nH]c(CCn4nc(C)cc4C)nc3c2cc1OC	–	–	–	–	132	–	98
CCCCc1c(C)nn(-c2nnc3c4ccccc4n(C)c3n2)c1C	–	–	–	107	–	4.2	·	CHOP confirm=–;aDG conf=–
CC1=CC(=O)C=C(C)C1=NOS(=O)(=O)c1ccccc1	·	–	103	·	·	–	·	CHOP confirm=74;Rh123 counter=90
COc1cc(/C=N/NC(=O)C2COc3ccccc3O2)ccc1O (stereo not given)	–	–	–	–	–	–	·
O=C(NC(Nc1nc2ccc([N+](=O)[O-])cc2s1)(C(F)(F)F)C(F)(F)F)c1ccccc1Cl	–	13	92	97	–	–	·	CHOP confirm=125;Rh123 counter=92
O=C(NCc1nc(-c2ccc(C(F)(F)F)cc2)no1)Nc1cc(Cl)cc(Cl)c1	–	33	84	102	–	–	·	CHOP confirm=109;Rh123 counter=70
Cn1c2ccccc2c2nnc(NN)nc21	–	–	–	–	–	–	·
O=C(Cn1nnc(-c2ccccc2)n1)OCc1csc(-c2ccccc2)n1	–	–	–	–	–	–	·
Oc1ccc(Cl)cc1-c1cc(-c2cccc(Br)c2)n[nH]1	–	31	89	101	–	–	·	CHOP confirm=–;Rh123 counter=68
O=C(NC1CCCC1)C(c1ccc(F)cc1)N(Cc1ccc(F)cc1)C(=O)CCl (stereo not given)	–	–	–	92	48	–	93
COC(=O)c1c(N2C(=O)[C@H]3[C@@H](C2=O)[C@]2(C(=O)Nc4ccc(C)cc42)N2CCC[C@@H]32)sc(C)c1C	–	·	·	–	–	·	·
Cc1nc2ccc(S(=O)(=O)Nc3ccc(-c4nc5cccnc5s4)cc3)cc2s1	–	–	–	–	–	–	·
C/C(=N\NC(=O)c1cc(Br)ccc1O)c1ccccn1	–	–	–	·	213	–	223
COc1cc(/C=N/NC(=O)c2nnn(-c3nonc3N)c2C)ccc1OCc1ccc(Cl)cc1	·	·	–	·	·	–	·
CC(C)=CCc1c(O)cc2oc3c(CC=C(C)C)c(O)c(O)c(CC=C(C)C)c3c(=O)c2c1O	–	–	92	97	–	–	·	CHOP confirm=120;Rh123 counter=–
O=c1oc2ccccc2n1Cc1cccc(C(F)(F)F)c1	–	–	–	·	–	–	·
Cc1ccc2nc(NC(=O)C3CCN(S(=O)(=O)c4cc([N+](=O)[O-])ccc4Cl)CC3)sc2c1	–	–	97	97	–	–	·	CHOP confirm=89;Rh123 counter=69
Oc1ccc(-c2nnc(SCC3CCCCC3)o2)cc1	–	–	55	107	–	–	·	CHOP confirm=–;Rh123 counter=54
Cc1cc(C)nc(NC(=NCCc2c[nH]c3ccccc23)NC(=O)Nc2cccc([N+](=O)[O-])c2)n1	–	–	–	–	–	–	·
Cc1cc(F)ccc1NC(=O)c1ccc(NS(=O)(=O)c2cccs2)cc1	·	·	–	·	·	–	·
NC(=S)n1[nH]c(-c2ccc([N+](=O)[O-])cc2)c(N=Nc2ccc(Cl)cc2)c1=O	·	28	106	107	·	–	·	CHOP confirm=114;Rh123 counter=93
CCc1cc2cc(OC)ccc2nc1SCC(=O)NNC(=O)c1ccco1	–	–	–	–	–	–	·
O=C(COC(=O)c1ccc(F)cc1F)NC(=O)Nc1ccc2c(c1)OCCO2	–	–	–	·	–	–	·
O=C1C(CSCc2ccccc2)NC(=S)N1c1ccccc1 (stereo not given)	–	–	–	–	52	–	34
SMILES	UPR XBP1 act	NR3A LBD binder	MPTP inh	CHOP inhibitor	UPR CHOP act	aDG glyco act	CHOP UPR conf	others
Cc1ccc(S(=O)(=O)Nc2ccc(NC(=O)Nc3cccc(C(F)(F)F)c3)cc2)cc1	–	37	98	99	–	–	·	CHOP confirm=116;Rh123 counter=61
CCOC(=O)c1c(S(=O)(=O)NCC(C)c2ccccc2)c(C)n(C)c1C (stereo not given)	–	–	–	·	–	–	·
O=C(NCc1ccc2c(c1)OCO2)C1CCC(CNS(=O)(=O)c2ccc(Cl)cc2)CC1 (stereo not given)	–	–	–	–	–	–	·
CCOC(=O)c1sc(NC(=O)Nc2ccccc2F)nc1C	–	–	58	102	–	–	·	CHOP confirm=–;Rh123 counter=68
O=C(CCl)N1N=C(c2cccs2)CC1c1ccco1 (stereo not given)	–	–	–	106	59	–	34
Cn1nc(-c2ccccc2)cc1NC(=O)Nc1ccc(C(C)(C)C)cc1	–	17	70	105	–	–	·	CHOP confirm=81;Rh123 counter=74
O=C(NC1CC1)c1sc2ccccc2c1Cl	–	–	–	·	–	–	·
CCNCC(=O)N1c2ccccc2CCc2ccc(NC(=O)OCC)cc21	–	–	–	·	–	–	·
COc1ccc(C2=CC(=O)N(Nc3ccccc3)C2=O)cc1	–	–	61	101	48	–	149	CHOP confirm=–;Rh123 counter=–
COc1ccc(C(=O)NCCCN2CCOCC2)cc1	–	–	–	·	–	–	·
O=[N+]([O-])c1ccc(C(O)CN2CCN(c3ccccc3)CC2)cc1 (stereo not given)	–	–	–	·	–	–	·
O=c1c2c(-c3ccccc3)csc2nc2c3ccccc3c(NCCN3CCOCC3)nn12	·	–	58	106	·	–	·	CHOP confirm=–;Rh123 counter=–
O=C(NNc1nc2ccccc2s1)Nc1ccc(Cl)c(Cl)c1	–	16	74	106	–	–	·	CHOP confirm=–;Rh123 counter=75
O=[N+]([O-])c1cc(-c2nnc(C34CC5CC(CC(C5)C3)C4)o2)cc([N+](=O)[O-])c1	–	–	–	–	137	–	–
COC(=O)c1c(N)c(C#N)c2n1CCCCC2	–	–	–	–	–	–	·
COc1c(O)cccc1[C@H](O)C1CCN(CCc2ccc(F)cc2)CC1	–	–	–	·	–	–	·
CCOC(=O)Cc1csc(NC(=O)c2cccc(OC)c2)n1	–	–	–	–	–	–	·
CCc1ccc(Nc2cc(=O)n(C3CCCCC3)c(=O)[nH]2)cc1	–	–	63	105	–	6.9	·	CHOP confirm=–;Rh123 counter=107;aDG conf=–
Cc1ccc([N+](=O)[O-])cc1N=Nc1c(C)[nH]n(C(N)=S)c1=O	–	–	–	·	–	–	·
Cc1ccc(C)c(OCC(=O)Nc2nonc2NC(=O)COc2cc(C)ccc2C)c1	–	–	90	101	–	–	·	CHOP confirm=–;Rh123 counter=84
CC(=O)Nc1ccc(NC(=O)c2c(C)nn(Cc3ccccc3Cl)c2C)cc1	–	–	–	·	–	–	·
CCOC(=O)c1ccc(N=c2sc(C(=O)OC)cc(=O)n2CCCN2CCOCC2)cc1	–	–	–	–	–	–	·
CC(C)OCCCNC1=C(Cl)C(=O)c2ccccc2C1=O	–	–	–	–	–	–	·
